Source: PubChem BioAssay
Inconclusive results are not listed.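 The calls were made as follows, unless noted: active = viability at or below 27.92% in each of two runs, the all-compound median minus 4 SD; inconclusive = no clear call, values can overlap the other calls; inactive = the rest.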

Columns and labels:
[1] = OD615 S. cerevisiae growth inhibition, permissive medium, pilot counter-assay, permissive growth control for S. cerevisiae lifespan shortening project (AID 705;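 active = growth inhibition above 25% in both replicates, a cutoff set 3 SD above the mean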); conditions: OD615, 24 h, at 10 µM, stronger effect = higher value
Procedure, shortened: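 System: S. cerevisiae with engineered DeaD lifespan system / Measured by: absorbance (optical density) at 615 nm / Read-out: reduction in yeast growth (OD615) / Times: 4 h cell pre-growth, 24 h exposure at 30 °C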

[2] = Restrictive medium S. cerevisiae growth inhibition, OD615, pilot screen of yeast lifespan reduction project, restrictive growth control (AID 706;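 active = growth inhibition above a set limit, 3 SD over mean compound inhibition, in both replicates, cut at about 43% in these data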;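 also: modified DeaD lifespan yeast strain shifted to restrictive glucose medium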); conditions: OD615, 48 h, at 10 µM, stronger effect = higher value
Procedure, shortened: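 System: Engineered S. cerevisiae DeaD strain | Buffer or medium: Glucose-based CSMM-D restrictive medium | Schedule: 4 h pre-incubation, 48 h exposure at 30 °C | Technique: Optical density at 615 nm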

[3] = viability gain of MRP-1-high H69AR cells under doxorubicin, pilot screen, MRP-1 activator project, CellTiter-Glo, duplicate (AID 807;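 active = viability increase at or above a cutoff of the median across tested compounds plus 3 SD, cut at about 8.5% in these data, passing the limit was not always enough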;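 also: compound pretreatment 18-22 h then 72 h combined with doxorubicin; 0% = doxorubicin alone and 100% = vehicle without doxorubicin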); conditions: H69AR viability with doxorubicin, CellTiter-Glo luminescence; at 10 µM; stronger effect = higher value
[4] = growth suppression of beta-catenin knockout HCT116, pilot screen, human colon tumor cells (AID 823;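 active = cell viability at or below a set limit in both duplicate runs, the limit being the all-compound median minus 4 SD, cut at about 23% in these data, passing the limit was not always enough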;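 also: 0% = wells killed by 20 µM Hyamine and 100% = untreated DMSO cell wells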); conditions: CellTiter-Glo, 60 h, at 10 µM, stronger effect = lower value
[5] = growth suppression of PTEN-deleted HCT116, pilot screen, cell-based, HCT116 clonal line, CellTiter-Glo (AID 824); conditions: 60 h, at 10 µM, stronger effect = lower value;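 also: 0% = 20 µM Hyamine control and 100% = vehicle cell control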
[6] = inhibitors of the yeast RAM network, pilot screen, dse1pr::URA3 reporter, 5-FOA selection (AID 869;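 active = inhibition over a set limit, the all-compound mean plus 3 SD, in both replicate runs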;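 also: 0% = DMSO wells with no growth and 100% = 10 µM 1-NA-PP1 with full growth; RAM network block rescues cells from 5-FOA so hits raise OD615 growth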); conditions: S. cerevisiae dse1pr::URA3 5-FOA growth, OD615, 2 d; at 10 µM; stronger effect = higher value; strain carries analog-sensitive mutant Cbk1 kinase
[7] = RAM signaling pathway blockade in yeast – S. cerevisiae, Pdr1DBD-CYC8 efflux-inhibited sensitized strain, primary screen (AID 1298;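 active = RAM network inhibition above 8.4% in each of two replicates, 3 SD over the compound average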;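 also: 0% = DMSO untreated cells without growth and 100% = 10 µM 1-NA-PP1 full growth; higher means more yeast growth rescued from 5-FOA killing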); conditions: S. cerevisiae cbk1-as DSE1-URA3 strain, 5-FOA growth OD615, 2 d; at 50 µM; stronger effect = higher value

COc1ccc(-n2c(Cc3cc(=O)[nH]c(=O)[nH]3)nnc2SCc2ccccc2)cc1
inactive: growth inhibition [1] 6.28% | growth inhibition [2] -3.2% | viability increase [3] -0.7% | viability [4] 108% | viability [5] 103% | inhibition [6] 0.455% | RAM network inhibition [7] 3.82%

Cc1cc2ncn(CC(O)COC3CCCCC3)c2cc1C (configuration not stated)
inactive: growth inhibition [1] -8.15% | growth inhibition [2] -2.2% | viability increase [3] -2.98% | viability [4] 89.9% | viability [5] 90.3% | inhibition [6] 1.75% | RAM network inhibition [7] 4.21%

CN1CCN(Cc2c(O)ccc3occ(C(=O)c4ccccc4)c23)CC1
inactive: growth inhibition [1] -13% | growth inhibition [2] -16.2% | viability increase [3] -4% | viability [4] 73% | viability [5] 79% | inhibition [6] 1.56% | RAM network inhibition [7] 7.8%

CCC(=O)c1cc2c(cc1NC(=O)c1cccs1)OCCO2
inactive: growth inhibition [1] -5.85% | growth inhibition [2] -7.54% | viability increase [3] -6.83% | viability [4] 69.2% | viability [5] 75.2% | inhibition [6] 1.38% | RAM network inhibition [7] 9.21%

Cc1ccc2c(c1)-c1c(cnn1CC(=O)N1CCCN(Cc3ccccc3F)C1)CO2
inactive: growth inhibition [1] -0.225% | growth inhibition [2] -1.89% | viability increase [3] -2.83% | viability [4] 88.9% | viability [5] 93.1% | inhibition [6] 1% | RAM network inhibition [7] 1.9%

COc1ccc(CCNC(=O)c2cnccn2)cc1
inactive: growth inhibition [1] -10.1% | growth inhibition [2] -2.55% | viability increase [3] 0.3% | viability [4] 102% | viability [5] 87.2% | inhibition [6] 3.53% | RAM network inhibition [7] 2.5%

CCCCNC(=O)CS(=O)Cc1nc(-c2cccs2)oc1C (configuration not stated)
inactive: growth inhibition [1] -3.47% | growth inhibition [2] 21.5% | viability increase [3] -0.37% | viability [4] 97.6% | viability [5] 95.7% | inhibition [6] 1.57% | RAM network inhibition [7] 0.54%

CCc1nnc(NC(=O)CSc2nccn2-c2cccc(C)c2)s1
inactive: growth inhibition [1] -8.43% | growth inhibition [2] 11.6% | viability increase [3] 0.02% | viability [4] 109% | viability [5] 98.1% | inhibition [6] 0.64% | RAM network inhibition [7] 5.11%

CCN(CC)CCNC(=O)Cn1nc(Cc2cccnc2)c2ccccc2c1=O
inactive: growth inhibition [1] -3.85% | growth inhibition [2] -2.59% | viability increase [3] -0.86% | viability [4] 95.7% | viability [5] 97.7% | inhibition [6] -0.35% | RAM network inhibition [7] 1.23%

CC(C)N(CCc1ccncc1)C(=O)Nc1ccc(F)cc1
inactive: growth inhibition [1] 0.1% | growth inhibition [2] -7.37% | viability increase [3] -2.27% | viability [4] 102% | viability [5] 96.8% | inhibition [6] 1.21% | RAM network inhibition [7] 5.33%

CC(CCc1ccccc1)NC(=O)CSc1nnnn1C (configuration not stated)
inactive: growth inhibition [1] -6.04% | growth inhibition [2] -18.6% | viability increase [3] -1.52% | viability [4] 101% | viability [5] 101% | inhibition [6] 1.61% | RAM network inhibition [7] 4.5%

CCc1ccc(NC(=O)CSc2nc3c(c(=O)n(C)c(=O)n3C)n2C)cc1
inactive: growth inhibition [1] 3.77% | growth inhibition [2] -8% | viability increase [3] -1.41% | viability [4] 91.8% | viability [5] 94.6% | inhibition [6] 1.03% | RAM network inhibition [7] 0.68%

CCOC(=O)c1cn(-c2ccccc2)nc1-c1cccnc1
inactive: growth inhibition [1] -13.6% | growth inhibition [2] -8.75% | viability increase [3] -3.34% | viability [4] 106% | viability [5] 93.5% | inhibition [6] 1.63% | RAM network inhibition [7] 7.28%

CC1=CC(C)(C)N(C(=O)CSc2nnc(-c3ccccc3)o2)c2ccc(C)cc21
inactive: growth inhibition [1] -10% | growth inhibition [2] 2.73% | viability increase [3] -5.46% | viability [4] 62% | viability [5] 66.2% | inhibition [6] 0.325% | RAM network inhibition [7] 6.03%

Cc1ccc(-c2nc(CS(=O)CC(=O)NCCC(C)C)c(C)o2)cc1 (configuration not stated)
inactive: growth inhibition [1] -6.7% | growth inhibition [2] -1.91% | viability increase [3] -0.71% | viability [4] 92.2% | viability [5] 95.8% | inhibition [6] 1.14% | RAM network inhibition [7] 3.42%

CCC1(C)OC(=O)N2CCc3c(C)[nH]c4c(C)ccc(c34)C21C (configuration not stated)
inactive: growth inhibition [1] -14.7% | growth inhibition [2] -17.8% | viability increase [3] -1.6% | viability [4] 95.9% | viability [5] 91.3% | inhibition [6] 2.15% | RAM network inhibition [7] 1.06%
